Laboratory results from ChEMBL document CHEMBL4043134, “Isolation and lipolytic activity of eurycomanone and its epoxy derivative from Eurycoma longifolia” (Bioorg Med Chem, 2017).
Calls of active or inactive are those of the source. The calls are words filed in the database; no cut-off is given here.

Columns and labels:
[1] = system: 3T3-L1; test: Antiobesity activity in mouse 3T3L1 cells assessed as increase in glycerol release up to 100 uM after 24 hrs relative to control; format: functional, cell-based
Method in brief: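 Mouse 3T3-L1 preadipocytes were differentiated from day 0 (one day post-confluence) in 10% FBS/DMEM with 0.5 mM IBMX, 0.25 μM DEX and 5 μg/mL insulin, then switched to insulin medium, then plain medium; used on day 8. Samples were dissolved in DMSO and diluted into phenol-red-free DMEM, applied for 24 h. Medium glycerol was measured with free glycerol reagent (37 °C, 5 min, A540) relative to control; 1 μM isoproterenol positive control; mean ± SEM, n=6, Dunnett's test.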

[2] = system: 3T3-L1; test: Antiobesity activity in mouse 3T3L1 cells assessed as reduction in accumulation of lipid droplets up to 100 uM administered on day 4 post differentiation induction measured on day 9 by Oil Red O staining-based microscopic analysis relative to control; format: functional, cell-based
[3] = system: 3T3-L1; test: Antiobesity activity in mouse 3T3L1 cells assessed as increase in glycerol release after 24 hrs; format: functional, cell-based; details: for EC50: 3T3-L1, 24 h
Method in brief: (§1)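 3T3-L1 preadipocytes were differentiated with IBMX (0.5 mM), DEX (0.25 μM) and insulin (5 μg/mL) from day 0, then insulin alone, then plain 10% FBS/DMEM. On day 8 they were exposed to sample (DMSO stock diluted in phenol-red-free DMEM) for 24 h. Medium was mixed with free glycerol reagent (37 °C, 5 min) and read at A540, relative to control. Mean ± SEM, n=6.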

[4] = system: Mus musculus; test: Activation of ERK in mouse 3T3-L1 cells assessed as lipolytic activity by measuring increase in glycerol release at 25 uM administered 1 hr after ERK inhibitor addition measured after 24 hrs in presence of 20 uM ERK inhibitor PD 98059; format: cell-based
Method in brief: (§2)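 Day-8 differentiated 3T3-L1 adipocytes were preincubated with the specified inhibitor for 1 h, then incubated with sample plus inhibitor for 24 h in phenol-red-free DMEM. Released glycerol in the medium was quantified with free glycerol reagent (37 °C, 5 min, A540) and expressed relative to control.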

[5] = system: 3T3-L1; test: Cytotoxicity against mouse 3T3L1 cells assessed as reduction in cell viability up to 100 uM after 6 to 48 hrs by CCK-8 assay; format: cell-based
[6] = system: Mus musculus; test: Activation of PKA in mouse 3T3-L1 cells assessed as lipolytic activity by measuring increase in glycerol release at 25 uM administered 1 hr after PKA inhibitor addition measured after 24 hrs in presence of 20 uM PKA inhibitor H-89; format: cell-based; method in brief: as §2
[7] = molecular target: Beta-3 adrenergic receptor (Mus musculus) (UniProt P25962); test: Activation of beta3 adrenergic receptor in mouse 3T3-L1 cells assessed as lipolytic activity by measuring increase in glycerol release at 25 uM administered 1 hr after beta3 adrenergic receptor inhibitor addition measured after 24 hrs in presence of 20 uM […] inhibitor propranolol; format: cell-based; method in brief: as §2
Beta-3 adrenergic receptor (Mus musculus), sequence (P25962 whole entry): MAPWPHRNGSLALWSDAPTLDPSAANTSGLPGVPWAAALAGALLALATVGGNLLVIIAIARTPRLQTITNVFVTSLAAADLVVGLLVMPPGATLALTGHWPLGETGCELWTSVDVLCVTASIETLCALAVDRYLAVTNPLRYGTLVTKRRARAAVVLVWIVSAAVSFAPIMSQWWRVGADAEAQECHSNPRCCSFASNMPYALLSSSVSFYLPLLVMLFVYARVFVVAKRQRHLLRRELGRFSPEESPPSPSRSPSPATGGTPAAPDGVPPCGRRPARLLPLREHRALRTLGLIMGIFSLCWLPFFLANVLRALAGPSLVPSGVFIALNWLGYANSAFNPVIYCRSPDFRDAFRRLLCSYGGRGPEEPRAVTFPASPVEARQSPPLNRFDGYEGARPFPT

[8] = system: 3T3-L1; test: Antiobesity activity in mouse 3T3L1 cells assessed as reduction in accumulation of lipid droplets administered on day 4 post differentiation induction measured on day 9 by Oil Red O staining-based microscopic analysis; format: functional, cell-based
[9] = organism: Mus musculus; test: Induction of PKA phosphorylation in mouse 3T3-L1 cells at 12.5 uM in presence of 20 uM H-89 by immunoblotting; format: cell-based
[10] = system: 3T3-L1; test: Antiobesity activity in mouse 3T3L1 cells assessed as glycerol release at 1 uM after 24 hrs relative to control; format: functional; method in brief: as §1

| SMILES | Activity [1] | Activity [2] | Activity [3] | EC50 [3] [µM] | Activity [4] | Activity [5] | Activity [6] | Activity [7] | Activity [8] | Activity [9] | Activity [10] [%] |
| --- | --- | --- | --- | --- | --- | --- | --- | --- | --- | --- | --- |
| CC1=CC(=O)[C@@H](O)[C@]2(C)C3[C@]4(O)OC[C@@]35[C@@H](C[C@@H]12)OC(=O)[C@H](O)[C@@]5(O)[C@@](O)(CO)[C@H]4O (some centres undefined) | inactive | inactive |  |  |  |  |  |  |  |  |  |
| CC1=CC(=O)[C@@H](O)[C@]2(C)C3[C@]4(O)OC[C@@]35[C@@H](C[C@@H]12)OC(=O)[C@H](O)[C@@]5(O)[C@@]1(CO1)[C@H]4O (some centres undefined) |  |  | Dose-dependent effect | 8.6 | inactive | Non-Toxic | Active | inactive | Dose-dependent effect | Active |  |
| C=C1[C@@H](O)[C@@]2(O)OC[C@]34C2[C@@]2(C)[C@H](O)C(=O)C=C(C)[C@@H]2C[C@H]3OC(=O)[C@H](O)[C@@]14O (some centres undefined) |  |  | Dose-dependent effect | 14.6 | inactive | Non-Toxic | Active | inactive | Dose-dependent effect | Active |  |
| CC(C)NCC(O)c1ccc(O)c(O)c1 (centres undefined) [ISOPROTERENOL] |  |  |  |  |  |  |  |  |  |  | 322 |
